Assay results reported in ChEMBL document CHEMBL1128590, “erbB-2 oncogene inhibition by geldanamycin derivatives: synthesis, mechanism of action, and structure-activity relationships” (J Med Chem, 1995).
pIC50: −log10 of the molar value. Active and inactive are the calls of the source. No cut-off for these calls is given here.

How the values were obtained:
SK-BR-3 = assay: In vitro inhibition of p185 erbB-2 oncoprotein in human breast cancer SK-BR-3 cells; format: functional, cell-based
How it was run: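 Cellular assay with read-out as depletion of p185 erbB-2 protein after drug treatment of the cells. This depletion tracks inhibition of p185 autophosphorylation.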

Mus musculus [1] = assay: In vivo inhibition of p185 phosphotyrosine in nu/nu nude mice bearing Fisher rat embryo cells transfected with human erbB-2; format: functional; parameters: concentration or dose not given beside the values
Mus musculus [2] = assay: In vivo inhibition of p185 phosphotyrosine in nu/nu nude mice bearing Fisher rat embryo cells transfected with human erbB-2 (inactive); format: functional, organism-based

Structure (SMILES) | pIC50 (SK-BR-3) | Inhibition (Mus musculus [1]) | inhibition (Mus musculus [2])
CO[C@H]1/C=C\C=C(/C)C(=O)N(CC(=O)c2ccc(N=[N+]=[N-])cc2)C2=CC(=O)C(N3CCC3)=C(C[C@@H](C)C[C@H](OC)[C@H](O)[C@@H](C)/C=C(\C)[C@@H]1OC(N)=O)C2=O | 5.72 | – | –
C=CCN[C@H]1[C@@H](OC)C[C@H](C)CC2=C(NC)C(=O)C=C(NC(=O)/C(C)=C/C=C\[C@H](OC)[C@@H](OC(N)=O)/C(C)=C/[C@@H]1C)C2=O | 6.00 | – | –
CNC1=C2C[C@@H](C)C[C@H](OC)[C@H](O)[C@@H](C)/C=C(\C)[C@H](OC(N)=O)[C@@H](OC)/C=C\C=C(/C)C(=O)NC(=CC1=O)C2=O | – | 18% | –
CO[C@H]1C[C@H](C)CC2=C(NC(C)C)C(=O)C=C(NC(=O)/C(C)=C/C=C\[C@H](OC)[C@@H](OC(N)=O)/C(C)=C/[C@H](C)/C1=N/O)C2=O | 6.57 | – | –
C=CCNC1=C2C[C@@H](C)C[C@H](OC)[C@H](OC(=O)NS(=O)(=O)N3CCC3)[C@@H](C)/C=C(\C)[C@H](OC(N)=O)[C@@H](OC)/C=C\C=C(/C)C(=O)NC(=CC1=O)C2=O | 6.10 | – | –
CO[C@H]1/C=C\C=C(/C)C(=O)N(CC(=O)c2cccc3ccccc23)C2=CC(=O)C(N)=C(C[C@@H](C)C[C@H](OC)[C@H](O)[C@@H](C)/C=C(\C)[C@@H]1OC(N)=O)C2=O | 7.15 | – | inactive
CNC1=C2C[C@@H](C)C[C@H](OC)C(=O)[C@@H](C)/C=C(\C)[C@H](OC(N)=O)[C@@H](OC)/C=C\C=C(/C)C(=O)NC(=CC1=O)C2=O | 7.47 | – | inactive
COc1ccccc1C(=O)CN1C(=O)/C(C)=C/CC[C@H](OC)[C@@H](OC(N)=O)/C(C)=C/[C@H](C)[C@@H](O)[C@@H](OC)C[C@H](C)CC2=C(N)C(=O)C=C1C2=O | 6.70 | – | –
C=CCNC1=C2C[C@@H](C)C[C@H](OC)[C@H](OC(=O)NS(=O)(=O)NC(C)C)[C@@H](C)/C=C(\C)[C@H](OC(N)=O)[C@@H](OC)/C=C\C=C(/C)C(=O)NC(=CC1=O)C2=O | 5.97 | – | –
CO[C@H]1C[C@H](C)CC2=C(N3CCC3)C(=O)C=C(NC(=O)/C(C)=C/C=C\[C@H](OC)[C@@H](OC(N)=O)/C(C)=C/[C@H](C)/C1=N/O)C2=O | 5.96 | – | inactive
CO[C@H]1/C=C\C=C(/C)C(=O)N(CC(=O)c2ccc(N=[N+]=[N-])c(I)c2)C2=CC(=O)C(N)=C(C[C@@H](C)C[C@H](OC)[C@H](O)[C@@H](C)/C=C(\C)[C@@H]1OC(N)=O)C2=O | 6.85 | – | –
C=CCNC1=C2C[C@@H](C)C[C@H](OC)[C@@H](F)[C@@H](C)/C=C(\C)[C@H](OC(N)=O)[C@@H](OC)/C=C\C=C(/C)C(=O)NC(=CC1=O)C2=O | 6.59 | 50% | –
CO[C@H]1/C=C\C=C(/C)C(=O)NC2=CC(=O)C(N3CCC3)=C(C[C@@H](C)C[C@H](OC)[C@@H](F)[C@@H](C)/C=C(\C)[C@@H]1OC(N)=O)C2=O | 6.77 | – | inactive
CO[C@H]1/C=C\C=C(/C)C(=O)NC2=CC(=O)C(N3CCC3)=C(C[C@@H](C)C[C@H](OC)[C@H](O)[C@@H](C)/C=C(\C)[C@@H]1/N=C(/N)S)C2=O | 5.77 | – | –
CO[C@H]1/C=C\C=C(/C)C(=O)N(CC(=O)c2ccc([N+](=O)[O-])cc2)C2=CC(=O)C(N)=C(C[C@@H](C)C[C@H](OC)[C@H](O)[C@@H](C)/C=C(\C)[C@@H]1OC(N)=O)C2=O | 7.05 | – | –
C=CCNC1=C2C[C@@H](C)C[C@H](OC)[C@H](OC(=O)NS(=O)(=O)N3CN(C)C3)[C@@H](C)/C=C(\C)[C@H](OC(N)=O)[C@@H](OC)/C=C\C=C(/C)C(=O)NC(=CC1=O)C2=O | < 5.60 | – | –
CO[C@H]1/C=C\C=C(/C)C(=O)N(CC(C)=O)C2=CC(=O)C(N)=C(C[C@@H](C)C[C@H](OC)[C@H](O)[C@@H](C)/C=C(\C)[C@@H]1OC(N)=O)C2=O | 6.08 | – | –
CO[C@H]1/C=C\C=C(/C)C(=O)NC2=CC(=O)C(N3CCC3)=C(C[C@@H](C)C[C@H](OC)[C@H](O)[C@@H](C)/C=C(\C)[C@@H]1OC(=O)C(=O)O)C2=O | 6.00 | – | –
CO[C@H]1/C=C\C=C(/C)C(=O)N(CC(=O)c2ccc(N=[N+]=[N-])cc2)C2=CC(=O)C(N)=C(C[C@@H](C)C[C@H](OC)[C@H](O)[C@@H](C)/C=C(\C)[C@@H]1OC(N)=O)C2=O | 6.64 | – | –
CO[C@H]1/C=C\C=C(/C)C(=O)NC2=CC(=O)C(NC(C)C)=C(C[C@@H](C)C[C@H](OC)[C@H](O)[C@@H](C)/C=C(\C)[C@@H]1OC(N)=O)C2=O | – | 87% | –
CNC1=C2C[C@@H](C)C[C@H](OC)[C@H](NCc3ccccc3)[C@@H](C)/C=C(\C)[C@H](OC(N)=O)[C@@H](OC)/C=C\C=C(/C)C(=O)NC(=CC1=O)C2=O | 6.07 | – | –
C=CCNC1=C2C[C@@H](C)C[C@H](OC)[C@H](O)[C@@H](C)/C=C(\C)[C@H](OC(N)=O)[C@@H](OC)/C=C\C=C(/C)C(=O)NC(=CC1=O)C2=O [TANESPIMYCIN] | – | 56% | –
COC1=C2C[C@@H](C)C[C@H](OC)[C@H](O)[C@@H](C)/C=C(\C)[C@H](OC(N)=O)[C@@H](OC)/C=C\C=C(/C)C(=O)NC(=CC1=O)C2=O | – | – | inactive
COC(=O)/C(C)=C\C=C\[C@H](OC)[C@@H](OC(N)=O)/C(C)=C/[C@H](C)[C@@H](O)[C@H](C[C@H](C)CC1=C(N2CCC2)C(O)=CC(=N)C1=O)OC | < 5.49 | – | –
CO[C@H]1/C=C\C=C(/C)C(=O)NC2=CC(=O)C(N3CCC3)=C(C[C@@H](C)C[C@H](OC)[C@H](O)[C@@H](C)/C=C(\C)[C@@H]1OC(N)=O)C2=O | – | 61% | –
CO[C@H]1/C=C\C=C(/C)C(=O)NC2=CC(=O)C(N3CCC3)=C(C[C@@H](C)C[C@H](OC)[C@H](O)[C@@H](C)/C=C(\C)[C@@H]1O)C2=O | 5.89 | – | –

More lines, main results first:

pIC50 (SK-BR-3) | Structure (SMILES) | Inhibition (Mus musculus [1]) | inhibition (Mus musculus [2])
5.92 | COc1ccc(C(=O)CN2C(=O)/C(C)=C/C=C\[C@H](OC)[C@@H](OC(N)=O)/C(C)=C/[C@H](C)[C@@H](O)[C@@H](OC)C[C@H](C)CC3=C(N)C(=O)C=C2C3=O)cc1 | – | –
6.22 | COc1ccccc1C(=O)CN1C(=O)/C(C)=C/C=C\[C@H](OC)[C@@H](OC(N)=O)/C(C)=C/[C@H](C)[C@@H](O)[C@@H](OC)C[C@H](C)CC2=C(N)C(=O)C=C1C2=O | 50% | –
6.85 | CO[C@H]1/C=C\C=C(/C)C(=O)NC2=CC(=O)C(N3CCC3)=C(C[C@@H](C)C[C@H](OC)[C@H](OC(=O)NS(=O)(=O)NC(C)C)[C@@H](C)/C=C(\C)[C@@H]1OC(N)=O)C2=O | – | inactive
7.40 | CO[C@H]1C[C@H](C)CC2=C(N3CCC3)C(=O)C=C(NC(=O)/C(C)=C/CC[C@H](OC)[C@@H](OC(N)=O)/C(C)=C/[C@H](C)[C@@H]1F)C2=O | – | inactive
6.66 | C=CCNC1=C2C[C@@H](C)C[C@H](OC)C(=O)[C@@H](C)/C=C(\C)[C@H](OC(N)=O)[C@@H](OC)/C=C\C=C(/C)C(=O)NC(=CC1=O)C2=O | – | –
5.59 | CO[C@H]1/C=C\C=C(/C)C(=O)NC2=CC(=O)C(N3CCC3)=C(C[C@@H](C)C[C@H](OC)[C@H](O)[C@@H](C)/C=C(\C)[C@@H]1NC(N)=O)C2=O | – | –
< 5.41 | CO[C@H]1/C=C\C=C(/C)C(=O)NC2=CC(=O)C(N)=C(C[C@@H](C)C[C@H](OC)[C@H](O)[C@@H](C)/C=C(\C)[C@@H]1O)C2=O | – | –
6.30 | CO[C@H]1/C=C\C=C(/C)C(=O)NC2=CC(=O)C(NC3CC3)=C(C[C@@H](C)C[C@H](OC)[C@@H](F)[C@@H](C)/C=C(\C)[C@@H]1OC(N)=O)C2=O | – | –
5.92 | C=CCNC1=C2C[C@@H](C)C[C@H](OC)[C@@H](F)[C@@H](C)/C=C(\C)[C@H](OC(N)=O)[C@@H](OC)CC/C=C(\C)C(=O)NC(=CC1=O)C2=O | – | inactive
6.70 | CO[C@H]1/C=C\C=C(/C)C(=O)N(CC(=O)c2ccc3ccccc3c2)C2=CC(=O)C(N)=C(C[C@@H](C)C[C@H](OC)[C@H](O)[C@@H](C)/C=C(\C)[C@@H]1OC(N)=O)C2=O | – | inactive
< 5.48 | C=CCNC1=C2C[C@@H](C)C[C@H](OC)[C@H](O)[C@@H](C)/C=C(\C)[C@H](OC(=O)NCC)[C@@H](OC)/C=C\C=C(/C)C(=O)NC(=CC1=O)C2=O | – | –
< 5.43 | CO[C@H]1/C=C\C=C(/C)C(=O)NC2=CC(=O)C(NC3CCC3)=C(C[C@@H](C)C[C@H](OC)[C@H](O)[C@@H](C)/C=C(\C)C1=O)C2=O | – | –
< 5.51 | CO[C@H]1/C=C\C=C(/C)C(=O)N(Cc2ccccn2)C2=CC(=O)C(N)=C(C[C@@H](C)C[C@H](OC)[C@H](O)[C@@H](C)/C=C(\C)[C@@H]1OC(N)=O)C2=O | – | –
7.10 | CO[C@H]1/C=C\C=C(/C)C(=O)N(CC(=O)c2ccc(Cl)c(Cl)c2)C2=CC(=O)C(N)=C(C[C@@H](C)C[C@H](OC)[C@H](O)[C@@H](C)/C=C(\C)[C@@H]1OC(N)=O)C2=O | – | inactive
7.30 | CO[C@H]1/C=C\C=C(/C)C(=O)NC2=CC(=O)C(N3CCC3)=C(C[C@@H](C)C[C@H](OC)[C@H](OC(N)=O)[C@@H](C)/C=C(\C)[C@@H]1OC(N)=O)C2=O | – | inactive
6.72 | CO[C@H]1/C=C\C=C(/C)C(=O)NC2=CC(=O)C(N3CCC3)=C(C[C@@H](C)C[C@H](OC)[C@H](OC(=O)NS(=O)(=O)N3CCN(C)CC3)[C@@H](C)/C=C(\C)[C@@H]1OC(N)=O)C2=O | – | inactive
< 5.48 | C=CCNC1=C2C[C@@H](C)C[C@H](OC)[C@H](O)[C@@H](C)/C=C(\C)[C@H](OC(=O)CN)[C@@H](OC)/C=C\C=C(/C)C(=O)NC(=CC1=O)C2=O | – | –
7.43 | CO[C@H]1C[C@H](C)CC2=C(N)C(=O)C=C(NC(=O)/C(C)=C/CC[C@H](OC)[C@@H](OC(N)=O)/C(C)=C/[C@H](C)[C@H]1O)C2=O | 45% | –
7.47 | CO[C@H]1C[C@H](C)CC2=C(N3CCC3)C(=O)C=C(NC(=O)/C(C)=C/C=C\[C@H](OC)[C@@H](OC(N)=O)/C(C)=C/[C@H](C)C1=O)C2=O | – | inactive
6.52 | CO[C@H]1/C=C\C=C(/C)C(=O)N(CC(=O)c2ccccc2)C2=CC(=O)C(N)=C(C[C@@H](C)C[C@H](OC)[C@H](O)[C@@H](C)/C=C(\C)[C@@H]1OC(N)=O)C2=O | – | –
